The source made the active and inactive calls. No cut-off for these calls is given here.
Legend:
[1] = Cytotoxicity against human U937 cells assessed as cell viability at 10 uM after 72 hrs by trypan blue staining assay; settings: U-937, 72 h
Jurkat [2] = test: Cytotoxicity against human Jurkat cells assessed as cell viability at 10 uM after 72 hrs by trypan blue staining assay
U-937 = test: Cytotoxicity against human U937 cells assessed as inhibition of cell viability at 20 uM after 72 hrs by trypan blue staining assay; type: functional, cell-based
K562 [3] = test: Cytotoxicity against human K562 cells assessed as inhibition of cell proliferation at 20 uM after 72 hrs by trypan blue staining assay; type: functional, cell-based
Outline: (§1)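 Trypan blue exclusion count of Jurkat, U937 or K562 cells (RPMI, 10% FCS, 37 °C, 5% CO2, 10 days' culture after thawing) exposed to compound from DMSO stock; controls received equal DMSO. Proliferation expressed relative to control; mean ± SD of three determinations, Student's t-test with p<0.05 taken as significant.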

K562 [4] = test: Cytostatic effect against human K562 cells at >30 uM after 72 hrs by trypan blue staining assay; type: functional, cell-based
Outline: as §1

Jurkat [5] = test: Cytotoxicity against human Jurkat cells assessed as reduction in cell viability after 72 hrs by CellTiter-Glo luminescent cell viability assay; type: functional, cell-based
Outline: (§2)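 Leukemia cells in RPMI/10% FCS at 37 °C, 5% CO2 treated for 24, 48 or 72 h. Equal volume of CellTiter-Glo reagent added, 10 min in the dark at RT, ATP luminescence converted to viable cell number. Normalized to untreated control (%), etoposide as positive control; mean ± SD of three determinations; IC50 from concentration-response.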

[6] = Cytotoxicity against human U937 cells assessed as reduction in cell viability after 72 hrs by CellTiter-Glo luminescent cell viability assay; type: functional, cell-based; settings: U-937, 72 h
Outline: as §2

K562 [7] = test: Cytotoxicity against human K562 cells assessed as reduction in cell viability after 72 hrs by CellTiter-Glo luminescent cell viability assay; type: functional, cell-based; settings: K562, 72 h
Outline: as §2

PBMC = test: Cytotoxicity against human PBMC assessed as reduction in cell viability at 10 to 50 after 24 to 72 hrs by CellTiter-Glo luminescent cell viability assay; type: cell-based
Outline: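 PBMCs isolated from healthy donor buffy coats (blood diluted 1/3 in RPMI, Ficoll, 400 × g, 20 min), kept 24 h at 37 °C, 5% CO2, then treated 24–72 h. ATP read by CellTiter-Glo luminescence (10 min, dark, RT), normalized to untreated control (%); etoposide positive control; mean ± SD, n=3.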

Jurkat [8] = test: Induction of apoptosis in human Jurkat cells assessed as caspase-3 cleavage at 20 uM after 48 hrs Western blotting method; type: functional, cell-based
Outline: (§3)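 Jurkat cells (10⁷ per sample) treated up to 48 h, lysed on ice in hypertonic detergent buffer with protease inhibitors, cleared at 15,000 × g, 15 min, 4 °C. Separated by 10% SDS-PAGE, transferred to nitrocellulose, probed with anti-caspase 3 or anti-caspase 7 (1/1000) and HRP secondary; β-actin loading control.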

Jurkat [9] = test: Induction of apoptosis in human Jurkat cells assessed as caspase-7 cleavage at 20 uM after 48 hrs Western blotting method; type: functional, cell-based
Outline: as §3

Jurkat [10] = test: Cytotoxicity against human Jurkat cells assessed as inhibition of cell proliferation after 72 hrs by trypan blue staining assay; type: functional, cell-based
Outline: as §1

Jurkat [11] = test: Cytotoxicity against human Jurkat cells assessed as inhibition of cell proliferation at 50 uM after 72 hrs by trypan blue staining assay; type: functional
Outline: as §1

[12] = Cytotoxicity against human U937 cells assessed as inhibition of cell proliferation at 30 uM after 72 hrs by trypan blue staining assay; type: functional; settings: U-937, 72 h
Outline: as §1

K562 [13] = test: Cytotoxicity against human K562 cells assessed as inhibition of cell proliferation at 10 to 50 uM after 8 to 72 hrs by trypan blue staining assay; type: functional, cell-based
Outline: as §1

Jurkat [14] = test: Cytotoxicity against human Jurkat cells assessed as reduction in cell viability after 24 to 72 hrs by CellTiter-Glo luminescent cell viability assay; type: functional, cell-based
Outline: as §2

K562 [15] = test: Cytotoxicity against human K562 cells assessed as reduction in cell viability after 24 to 72 hrs by CellTiter-Glo luminescent cell viability assay; type: functional, cell-based
Outline: as §2

[16] = Cytotoxicity against human U937 cells assessed as reduction in cell viability at 10 to 50 uM after 48 hrs by CellTiter-Glo luminescent cell viability assay; type: functional, U-937
Outline: as §2

[17] = Cytotoxicity against human U937 cells assessed as reduction in cell viability at 10 to 50 uM after 72 hrs by CellTiter-Glo luminescent cell viability assay; type: functional, U-937
Outline: as §2

| SMILES | viability at 10 µM [1] | viability at 10 µM (Jurkat [2]) | other results |
| --- | --- | --- | --- |
| COc1ccc(/C=C/C(=O)c2ccc3c(c2O)OCO3)cc1OC | 69.3% | 77.5% | – |
| COc1ccccc1/C=C/C(=O)c1ccc2c(c1O)OCO2 | 55.4% | 59% | inhibition (U-937): Active; inhibition (K562 [3]): Active; Activity (K562 [4]): Active; IC50 (Jurkat [5]): 13.7 µM; IC50 [6]: 11.4 µM; IC50 (K562 [7]): 42.3 µM; Activity (PBMC): Non-toxic; Activity (Jurkat [8]): Active; Activity (Jurkat [9]): Active |
| COc1ccc(/C=C/C(=O)c2ccc3c(c2O)OCO3)cc1 | 80.9% | 80.6% | – |
| COc1ccc(C2CC(=O)c3ccc4c(c3O2)OCO4)cc1OC (configuration not stated) | 80.4% | 74.9% | – |
| COc1ccc(C2CC(=O)c3ccc4c(c3O2)OCO4)cc1 (configuration not stated) | 81.7% | 88.2% | – |
| COc1ccccc1C1CC(=O)c2ccc3c(c2O1)OCO3 (configuration not stated) | 74% | 83.2% | – |
| COc1cc(/C=C/C(=O)c2ccc3c(c2O)OCO3)cc(OC)c1OC | 64.4% | 56.1% | inhibition (Jurkat [10]): Dose-dependent effect; inhibition at 50 µM (Jurkat [11]): 70%; inhibition at 30 µM [12]: 41%; inhibition (K562 [13]): inactive; inhibition (Jurkat [14]): Dose-dependent effect; inhibition (K562 [15]): inactive; inhibition (INH) [16]: 35%; inhibition (INH) [17]: 20%; Activity (PBMC): Non-toxic |
| COc1cc(C2CC(=O)c3ccc4c(c3O2)OCO4)cc(OC)c1OC (configuration not stated) | 68.3% | 69.7% | – |
| COc1ccccc1-c1cc(=O)c2ccc3c(c2o1)OCO3 | 82.7% | 91.6% | – |
| COc1ccc(-c2cc(=O)c3ccc4c(c3o2)OCO4)cc1OC | 82.5% | 87.9% | – |
| COc1ccc(-c2cc(=O)c3ccc4c(c3o2)OCO4)cc1 | 76.5% | 81.2% | – |
| COc1cc(-c2cc(=O)c3ccc4c(c3o2)OCO4)cc(OC)c1OC | 90.5% | 76% | – |

Source: ChEMBL document CHEMBL3351715, “Methylenedioxy flavonoids: assessment of cytotoxic and anti-cancer potential in human leukemia cells” (Eur J Med Chem, 2014)
